Calls of active or inactive are those of the source. No cut-off for these calls is given here.
How the values were obtained:
[1] = Toxicity in nu/nu CD-1 mouse implanted with mouse NIH-3T3/LISN cells assessed as reduction in body weight at 30 mg/kg, po administered twice daily for 5 to 21 days relative to control; assay type: organism-based; set-up: scale not given: the % may be the effect or the level left; conditions: in vivo, time 5-21 day
[2] = biological target: Tyrosine-protein kinase Blk (Mus musculus) (UniProt P16277); test: Inhibition of N-terminal His6-tagged recombinant full-length mouse Blk expressed in baculovirus infected Sf21 cells at 0.3 uM by filter binding assay relative to control
Outline: (§1)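 Outsourced single-concentration screen in a commercial panel of 233 protein kinases, run as radiometric filter-binding activity assays. Test agent was tested at 0.3 or 3 µmol/L, as given in each line, from a 10 mmol/L DMSO stock. Activity is expressed as percent inhibition relative to control.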

[3] = biological target: Homeodomain-interacting protein kinase 3 (Homo sapiens) (UniProt Q9H422); test: Inhibition of N-terminal 6His-tagged recombinant human HIPK3 (161 to 562 residues) expressed in baculovirus infected Sf21 cells at 0.3 uM by filter binding assay relative to control; outline: as §1
[4] = biological target: Serine/threonine-protein kinase PAK 4 (Homo sapiens) (UniProt O96013); test: Inhibition of N-terminal His6/C-terminal GST-tagged recombinant human PAK4 (295 to end residues) expressed in baculovirus infected Sf21 cells at 3 uM by filter binding assay relative to control
[5] = system: SK-OV-3; test: Antiproliferative activity against human SK-OV-3 cells assessed as reduction in cell viability after 72 hrs by CellTiter-Glo assay; assay type: functional, cell-based; conditions: SK-OV-3, 72 h
Outline: (§2)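 Cells seeded in 96-well plates, left overnight at 37°C, then exposed to a range of test concentrations for 72 h. Viability read by CellTiter-Glo luminescence; IC50 from four-parameter curve fit. Lines kept at 37°C, 5% CO2, in recommended growth medium.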

[6] = biological target: Insulin receptor (Mus musculus) (UniProt P15208); conditions: CD-1, dose 30.0 mg/kg, route po, time 21.0 day
Chain of Insulin receptor (Mus musculus) (P15208 28-748 limits assumed): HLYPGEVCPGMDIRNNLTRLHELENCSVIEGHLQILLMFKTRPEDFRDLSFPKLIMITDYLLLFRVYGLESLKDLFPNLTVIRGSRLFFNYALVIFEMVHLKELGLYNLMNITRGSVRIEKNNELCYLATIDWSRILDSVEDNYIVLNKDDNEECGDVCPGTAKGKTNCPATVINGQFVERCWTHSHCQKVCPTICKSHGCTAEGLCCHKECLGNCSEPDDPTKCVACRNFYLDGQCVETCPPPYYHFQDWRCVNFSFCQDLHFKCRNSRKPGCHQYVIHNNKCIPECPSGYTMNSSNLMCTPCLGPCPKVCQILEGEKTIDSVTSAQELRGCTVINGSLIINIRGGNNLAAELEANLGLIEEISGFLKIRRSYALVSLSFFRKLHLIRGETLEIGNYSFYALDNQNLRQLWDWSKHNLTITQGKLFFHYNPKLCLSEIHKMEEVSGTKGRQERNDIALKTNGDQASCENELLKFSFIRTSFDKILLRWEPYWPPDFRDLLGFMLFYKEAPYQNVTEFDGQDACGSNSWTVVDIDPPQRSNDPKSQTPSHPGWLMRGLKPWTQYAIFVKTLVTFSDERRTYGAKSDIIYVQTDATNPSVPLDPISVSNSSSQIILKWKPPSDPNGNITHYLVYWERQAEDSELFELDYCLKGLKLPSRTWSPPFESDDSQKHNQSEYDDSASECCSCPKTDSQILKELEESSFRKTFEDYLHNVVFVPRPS
Chain of Insulin receptor (Mus musculus) (P15208 753-1372 limits assumed): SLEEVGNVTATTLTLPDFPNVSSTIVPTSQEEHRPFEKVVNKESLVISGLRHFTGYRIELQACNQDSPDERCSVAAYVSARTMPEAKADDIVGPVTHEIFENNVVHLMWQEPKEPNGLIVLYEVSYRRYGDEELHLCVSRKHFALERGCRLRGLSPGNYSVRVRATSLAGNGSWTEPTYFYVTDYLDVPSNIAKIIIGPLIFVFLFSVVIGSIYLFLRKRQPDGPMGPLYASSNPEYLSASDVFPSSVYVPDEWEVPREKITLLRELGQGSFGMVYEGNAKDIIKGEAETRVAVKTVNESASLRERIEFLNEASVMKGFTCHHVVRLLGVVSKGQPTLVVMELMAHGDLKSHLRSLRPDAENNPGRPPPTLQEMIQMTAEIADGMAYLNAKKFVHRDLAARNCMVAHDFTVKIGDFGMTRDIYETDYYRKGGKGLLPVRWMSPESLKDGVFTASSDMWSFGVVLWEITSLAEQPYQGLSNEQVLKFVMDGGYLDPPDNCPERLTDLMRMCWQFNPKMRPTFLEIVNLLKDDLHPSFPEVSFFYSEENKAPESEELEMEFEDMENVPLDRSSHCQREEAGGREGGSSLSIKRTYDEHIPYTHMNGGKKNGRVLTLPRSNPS

[7] = biological target: ALK tyrosine kinase receptor (Homo sapiens) (UniProt Q9UM73); test: Inhibition of N-terminal His6-tagged recombinant human ALK (1058 to end residues) expressed in baculovirus infected Sf21 cells at 3 uM by filter binding assay relative to control; outline: as §1
[8] = biological target: Ephrin type-A receptor 4 (Homo sapiens) (UniProt P54764); test: Inhibition of N-terminal His6-tagged recombinant human EphA4 (601 to 892 residues) expressed in baculovirus infected Sf21 cells at 3 uM by filter binding assay relative to control
[9] = system: KMS-12-BM; test: Antiproliferative activity against human KMS-12-BM cells assessed as reduction in cell viability after 72 hrs by CellTiter-Glo assay; assay type: functional, cell-based; outline: as §2
[10] = system: JJN-3; test: Antiproliferative activity against human JJN-3 cells assessed as reduction in cell viability after 72 hrs by CellTiter-Glo assay; assay type: functional, cell-based; conditions: JJN-3, 72 h; outline: as §2
[11] = biological target: TGF-beta receptor type-1 (Homo sapiens, UniProt P36897); test: Inhibition of ALK5 (unknown origin)
[12] = system: MCF7; test: Induction of cell cycle arrest in human MCF7 cells assessed as decrease in cells accumulation at S phase at 0.03 to 10 uM incubated for 24 to 48 hrs by propidium iodide staining based flow cytometric analysis; assay type: functional; conditions: dose 0.03-10 µM, time lower 24.0 hrs, time upper […]
Outline: (§3)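 COLO 205, MCF-7 or NCI-H929 cells seeded in 96-well plates overnight at 37°C, then exposed to DMSO or increasing compound concentrations for 24 or 48 h. Fixed and stained with propidium iodide (Vindelov method), then analysed by flow cytometry for sub-G1, G1, S and G2-M fractions. Experiment repeated twice.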

[13] = biological target: Testis-specific serine/threonine-protein kinase 1 (Homo sapiens) (UniProt Q9BXA7); test: Inhibition of 6His-tagged recombinant human full length TSSK1 expressed in baculovirus infected Sf21 cells at 3 uM by filter binding assay relative to control
Chain of Testis-specific serine/threonine-protein kinase 1 (Homo sapiens) (Q9BXA7 whole entry): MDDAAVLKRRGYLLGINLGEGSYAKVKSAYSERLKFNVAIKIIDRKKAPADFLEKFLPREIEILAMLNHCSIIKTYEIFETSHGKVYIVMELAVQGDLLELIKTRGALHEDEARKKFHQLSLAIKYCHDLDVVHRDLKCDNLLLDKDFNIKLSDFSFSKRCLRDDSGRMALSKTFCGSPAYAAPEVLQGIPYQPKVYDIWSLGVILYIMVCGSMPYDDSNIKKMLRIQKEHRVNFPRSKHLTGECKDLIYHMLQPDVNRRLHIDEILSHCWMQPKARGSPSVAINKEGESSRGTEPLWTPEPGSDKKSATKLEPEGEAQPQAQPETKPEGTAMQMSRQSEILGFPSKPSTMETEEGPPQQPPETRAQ
Outline: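 KinaseProfiler panel of 233 kinases: radiometric filter-binding activity assays with compound at 0.3 or 3 µmol/L. Read-out is percent inhibition.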

[14] = biological target: Tyrosine-protein kinase ZAP-70 (Homo sapiens, UniProt P43403); test: Inhibition of ZAP70 (unknown origin)
Chain of Tyrosine-protein kinase ZAP-70 (P43403 whole entry, canonical isoform): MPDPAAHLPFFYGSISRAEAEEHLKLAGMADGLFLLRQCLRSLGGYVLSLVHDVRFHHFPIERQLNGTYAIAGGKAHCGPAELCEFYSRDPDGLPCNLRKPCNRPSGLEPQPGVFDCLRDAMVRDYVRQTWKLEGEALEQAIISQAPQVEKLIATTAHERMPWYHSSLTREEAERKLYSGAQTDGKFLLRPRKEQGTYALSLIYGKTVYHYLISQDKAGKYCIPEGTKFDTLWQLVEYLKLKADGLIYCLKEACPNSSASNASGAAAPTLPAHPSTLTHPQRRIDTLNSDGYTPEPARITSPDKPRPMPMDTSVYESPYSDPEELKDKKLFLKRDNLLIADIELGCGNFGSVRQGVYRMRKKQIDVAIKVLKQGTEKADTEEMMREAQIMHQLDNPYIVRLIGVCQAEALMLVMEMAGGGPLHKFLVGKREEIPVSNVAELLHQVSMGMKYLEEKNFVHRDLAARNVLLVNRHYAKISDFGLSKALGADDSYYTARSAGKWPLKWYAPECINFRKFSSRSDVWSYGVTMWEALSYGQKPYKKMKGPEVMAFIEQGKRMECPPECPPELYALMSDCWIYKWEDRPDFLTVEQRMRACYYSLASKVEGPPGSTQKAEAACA

[15] = biological target: Phosphatidylinositol 4,5-bisphosphate 3-kinase catalytic subunit gamma isoform (Homo sapiens, UniProt P48736); test: Inhibition of PI3Kgamma (unknown origin)
Chain of Phosphatidylinositol 4,5-bisphosphate 3-kinase catalytic subunit gamma isoform (P48736 whole entry, canonical isoform): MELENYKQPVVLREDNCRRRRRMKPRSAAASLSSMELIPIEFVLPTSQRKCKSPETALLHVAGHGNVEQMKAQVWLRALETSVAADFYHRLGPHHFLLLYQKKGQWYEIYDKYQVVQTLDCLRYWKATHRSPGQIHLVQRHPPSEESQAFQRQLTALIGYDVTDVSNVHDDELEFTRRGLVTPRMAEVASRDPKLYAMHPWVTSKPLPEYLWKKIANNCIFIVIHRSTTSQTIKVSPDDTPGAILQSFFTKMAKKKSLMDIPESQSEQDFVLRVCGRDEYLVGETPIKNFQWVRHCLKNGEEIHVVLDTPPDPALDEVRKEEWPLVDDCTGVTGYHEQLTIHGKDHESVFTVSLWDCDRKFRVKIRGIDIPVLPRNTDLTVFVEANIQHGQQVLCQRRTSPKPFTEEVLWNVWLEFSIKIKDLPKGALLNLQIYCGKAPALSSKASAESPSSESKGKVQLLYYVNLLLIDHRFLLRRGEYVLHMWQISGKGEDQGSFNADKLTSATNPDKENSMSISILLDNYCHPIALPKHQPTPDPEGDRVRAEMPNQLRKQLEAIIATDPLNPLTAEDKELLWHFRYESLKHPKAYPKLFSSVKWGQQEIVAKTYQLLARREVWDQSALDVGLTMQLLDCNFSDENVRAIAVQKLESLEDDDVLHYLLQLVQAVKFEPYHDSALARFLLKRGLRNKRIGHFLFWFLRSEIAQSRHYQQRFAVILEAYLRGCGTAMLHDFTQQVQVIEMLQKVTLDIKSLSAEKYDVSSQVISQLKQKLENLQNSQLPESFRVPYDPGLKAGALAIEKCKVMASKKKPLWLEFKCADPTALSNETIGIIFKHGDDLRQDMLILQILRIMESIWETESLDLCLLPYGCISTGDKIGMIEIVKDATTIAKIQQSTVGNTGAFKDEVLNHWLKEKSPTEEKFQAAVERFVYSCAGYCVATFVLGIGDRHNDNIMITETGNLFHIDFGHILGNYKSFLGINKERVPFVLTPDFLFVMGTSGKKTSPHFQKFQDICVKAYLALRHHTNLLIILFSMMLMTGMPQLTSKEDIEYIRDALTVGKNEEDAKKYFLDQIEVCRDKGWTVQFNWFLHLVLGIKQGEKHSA

[16] = biological target: Serine/threonine-protein kinase TBK1 (Homo sapiens) (UniProt Q9UHD2); test: Inhibition of N-terminal His6-tagged recombinant full-length human TBK1 expressed in baculovirus infected Sf21 cells at 3 uM by filter binding assay relative to control; outline: as §1
[17] = biological target: Insulin receptor (Homo sapiens, UniProt P06213); test: Inhibition of N-terminal His6-tagged recombinant human IR (1005 to 1310 residues) expressed in baculovirus infected Sf21 cells by filter binding assay
[18] = biological target: Serine/threonine-protein kinase TAO2 (Homo sapiens) (UniProt Q9UL54); test: Inhibition of N-terminal 6His-tagged recombinant human TAO2 expressed in Sf21 cells at 0.3 uM by filter binding assay relative to control; outline: as §1
[19] = biological target: Death-associated protein kinase 2 (Homo sapiens) (UniProt Q9UIK4); test: Inhibition of N-terminal GST-tagged recombinant human full length DAPK2 expressed in baculovirus infected Sf21 cells at 0.3 uM by filter binding assay relative to control; outline: as §1
Chain of Death-associated protein kinase 2 (Homo sapiens) (Q9UIK4 whole entry, looked up): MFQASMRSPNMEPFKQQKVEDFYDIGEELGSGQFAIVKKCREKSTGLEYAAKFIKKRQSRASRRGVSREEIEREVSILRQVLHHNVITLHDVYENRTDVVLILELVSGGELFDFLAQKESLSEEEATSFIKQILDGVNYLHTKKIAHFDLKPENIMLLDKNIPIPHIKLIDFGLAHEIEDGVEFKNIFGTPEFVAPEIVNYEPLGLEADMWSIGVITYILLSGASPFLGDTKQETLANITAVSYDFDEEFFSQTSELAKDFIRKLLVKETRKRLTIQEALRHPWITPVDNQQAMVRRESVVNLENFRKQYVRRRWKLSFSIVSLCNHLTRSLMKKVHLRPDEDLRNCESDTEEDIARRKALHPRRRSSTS

[20] = biological target: RAC-alpha serine/threonine-protein kinase (Homo sapiens, UniProt P31749); test: Inhibition of AKT1 (unknown origin)
[21] = system: NCI-H929; test: Antiproliferative activity against human NCI-H929 cells assessed as reduction in cell viability after 72 hrs by CellTiter-Glo assay; assay type: functional, cell-based; conditions: NCI-H929, 72 h; outline: as §2
[22] = system: MCF7; test: Induction of cell cycle arrest in human MCF7 cells assessed as effect on sub-2N-DNA content at 0.03 to 10 uM incubated for 24 to 48 hrs by propidium iodide staining based flow cytometric analysis; assay type: functional; conditions: dose 0.03-10 µM, time lower 24.0 hrs, time upper […]; outline: as §3
[23] = biological target: Tyrosine-protein kinase Yes (Homo sapiens) (UniProt P07947); test: Inhibition of N-terminal His6 tagged recombinant full-length human Yes expressed in baculovirus infected Sf21 cells at 3 uM by filter binding assay relative to control; outline: as §1
Chain of Tyrosine-protein kinase Yes (Homo sapiens) (P07947 2-543 limits assumed): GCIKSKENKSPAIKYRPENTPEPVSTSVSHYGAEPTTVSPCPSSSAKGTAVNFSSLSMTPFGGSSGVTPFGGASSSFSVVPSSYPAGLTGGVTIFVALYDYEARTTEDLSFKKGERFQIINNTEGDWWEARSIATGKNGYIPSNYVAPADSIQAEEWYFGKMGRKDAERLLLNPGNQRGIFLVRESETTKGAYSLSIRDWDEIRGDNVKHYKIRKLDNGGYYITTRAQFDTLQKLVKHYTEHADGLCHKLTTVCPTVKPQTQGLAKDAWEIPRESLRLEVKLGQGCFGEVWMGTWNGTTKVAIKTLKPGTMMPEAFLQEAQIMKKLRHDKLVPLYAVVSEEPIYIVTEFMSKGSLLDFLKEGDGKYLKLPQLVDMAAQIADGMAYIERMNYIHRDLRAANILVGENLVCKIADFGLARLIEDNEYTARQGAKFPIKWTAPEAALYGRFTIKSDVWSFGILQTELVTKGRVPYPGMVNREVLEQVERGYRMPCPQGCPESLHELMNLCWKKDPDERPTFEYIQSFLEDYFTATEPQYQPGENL

[24] = biological target: Rho-associated protein kinase 2 (Homo sapiens) (UniProt O75116); test: Inhibition of N-terminal His6-tagged recombinant human ROCK-II (11 to 552 residues) expressed in baculovirus infected Sf21 cells at 0.3 uM by filter binding assay relative to control
[25] = biological target: Serine/threonine-protein kinase pim-1 (Homo sapiens) (UniProt P11309); test: Inhibition of N-terminal GST-tagged recombinant human full-length Pim-1 expressed in Escherichia coli cells at 0.3 uM by filter binding assay relative to control; outline: as §1
Chain of Serine/threonine-protein kinase pim-1 (Homo sapiens) (P11309 whole entry, looked up): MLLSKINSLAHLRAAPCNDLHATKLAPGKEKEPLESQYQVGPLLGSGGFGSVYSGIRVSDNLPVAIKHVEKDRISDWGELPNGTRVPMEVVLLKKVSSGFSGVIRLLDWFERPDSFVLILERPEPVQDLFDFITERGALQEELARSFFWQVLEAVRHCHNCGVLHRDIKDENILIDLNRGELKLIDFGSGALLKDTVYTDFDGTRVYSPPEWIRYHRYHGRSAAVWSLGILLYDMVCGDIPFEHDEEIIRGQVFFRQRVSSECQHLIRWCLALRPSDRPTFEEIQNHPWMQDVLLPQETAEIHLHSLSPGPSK

[26] = biological target: Mitogen-activated protein kinase 1 (Homo sapiens) (UniProt P28482); test: Inhibition of N-terminal GST-tagged recombinant human MAPK2 expressed in Escherichia coli at 0.3 uM by filter binding assay relative to control; outline: as §1
Chain of Mitogen-activated protein kinase 1 (Homo sapiens) (P28482 whole entry): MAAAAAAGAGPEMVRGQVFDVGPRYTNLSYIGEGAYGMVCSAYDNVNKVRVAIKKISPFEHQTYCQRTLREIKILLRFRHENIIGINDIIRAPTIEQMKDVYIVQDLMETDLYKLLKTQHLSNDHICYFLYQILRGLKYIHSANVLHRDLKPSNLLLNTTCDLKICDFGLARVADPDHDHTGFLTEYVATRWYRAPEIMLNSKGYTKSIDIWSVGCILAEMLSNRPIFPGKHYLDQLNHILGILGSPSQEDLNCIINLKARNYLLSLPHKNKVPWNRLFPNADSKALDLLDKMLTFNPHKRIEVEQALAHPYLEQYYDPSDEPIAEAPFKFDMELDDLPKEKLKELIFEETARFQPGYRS

[27] = biological target: Tyrosine-protein kinase Yes (Homo sapiens) (UniProt P07947); test: Inhibition of N-terminal His6 tagged recombinant full-length human Yes expressed in baculovirus infected Sf21 cells at 0.3 uM by filter binding assay relative to control; outline: as §1

Structure (SMILES): CCc1cc(Nc2nccc(-c3c(-c4ccc(OC)c(C(=O)Nc5c(F)cccc5F)c4)nc4ccccn34)n2)c(OC)cc1N1CCC(N2CCN(S(C)(=O)=O)CC2)CC1
- Activity [1]: 11%
- inhibition [2]: 25%
- inhibition [3]: 1%
- inhibition [4]: 0%
- IC50 [5]: > 20 µM
- inhibition [6]: inactive
- inhibition [7]: 39%
- inhibition [8]: -10%
- IC50 [9]: 0.113 µM
- IC50 [10]: > 30 µM
- IC50 [11]: > 10 µM
- Activity [12]: Active
- inhibition [13]: 11%
- IC50 [14]: > 20 µM
- IC50 [15]: > 10 µM
- inhibition [16]: 22%
- IC50 [17]: 0.074 µM
- inhibition [18]: 1%
- inhibition [19]: 1%
- IC50 [20]: > 10 µM
- IC50 [21]: 0.081 µM
- Activity [22]: inactive
- inhibition [23]: 27%
- inhibition [24]: -8%
- inhibition [25]: -8%
- inhibition [26]: -10%
- inhibition [27]: 0%
